Laboratory results: ChEMBL document CHEMBL3352785, “Study on one-pot four-component synthesis of 9-aryl-hexahydro-acridine-1,8-diones using SiO2-I as a new heterogeneous catalyst and their anticancer activity” (Bioorg Med Chem Lett, 2014)
Values after ≈ are worked out from the molar mass of the structure shown.

Experiments:
MCF7 = experiment: Anticancer activity against human cells MCF7 cells assessed as growth inhibition after 48 hrs by MTT assay; format: functional, cell-based; settings: MCF7, 48 h
Outline: (§1)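 Cells grown in MEM with 10% heat-inactivated FBS, penicillin, streptomycin and amphotericin-B at 37 °C, 5% CO2, and trypsinized with TPVG. Seeded at 1 × 10⁴ cells/well and allowed to adhere for 24 h, then exposed to a range of concentrations for 48 h. MTT (2 mg/mL in PBS) added for 3 h, formazan dissolved in isopropanol, A540 read. Growth inhibition calculated as (control − test)/control × 100.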

HepG2 = experiment: Anticancer activity against human cells HepG2 cells assessed as growth inhibition after 48 hrs by MTT assay; format: functional, cell-based; settings: HepG2, 48 h; outline: as §1

Row | IC50 (MCF7) [µg/mL] | IC50 (HepG2) [µg/mL] | SMILES
1 | 4.7 (≈ 12.6 µM) | 1.4 (≈ 3.74 µM) | CC1(C)CC(=O)C2=C(C1)NC1=C(C(=O)CC(C)(C)C1)C2c1cccc(C#N)c1
2 | 9.6 (≈ 25.3 µM) | 8.2 (≈ 21.6 µM) | COc1ccc(C2C3=C(CC(C)(C)CC3=O)NC3=C2C(=O)CC(C)(C)C3)cc1
3 | 5.3 (≈ 11.6 µM) | 2.2 (≈ 4.8 µM) | COc1ccc(C2C3=C(CC(C)(C)CC3=O)NC3=C2C(=O)CC(C)(C)C3)cc1Br
4 | 4.5 (≈ 11.4 µM) | 4.8 (≈ 12.2 µM) | CCOc1cccc(C2C3=C(CC(C)(C)CC3=O)NC3=C2C(=O)CC(C)(C)C3)c1
5 | 6.2 (≈ 16.2 µM) | 8.6 (≈ 22.4 µM) | CC1(C)CC(=O)C2=C(C1)NC1=C(C(=O)CC(C)(C)C1)C2c1cc(F)ccc1O
6 | 5.9 (≈ 16.1 µM) | 2.6 (≈ 7.11 µM) | CC1(C)CC(=O)C2=C(C1)NC1=C(C(=O)CC(C)(C)C1)C2c1ccccc1O
7 | 5 (≈ 12.2 µM) | 1.6 (≈ 3.91 µM) | COc1ccc(C2C3=C(CC(C)(C)CC3=O)NC3=C2C(=O)CC(C)(C)C3)c(OC)c1

Row | SMILES | IC50 (MCF7) [µg/mL] | IC50 (HepG2) [µg/mL]
8 | COc1cccc2c1C(=O)c1c(O)c3c(c(O)c1C2=O)C[C@@](O)(C(=O)CO)C[C@@H]3O[C@H]1C[C@H](N)[C@H](O)[C@H](C)O1 [DOXORUBICIN] | 1.09 (≈ 2.01 µM) | 1.21 (≈ 2.23 µM)
